Measured values reported in publication PMC3824626 (Bioorganic & medicinal chemistry letters, 2013).
Entries after “also recorded” stand apart in the source; their conditions may differ.

Experiments:
[1] = target: BLM helicase (Homo sapiens, UniProt P54132); experiment: gel-based BLM DNA unwinding assay; type: biochemical; conditions: for IC50 (BLM): gel-based BLM DNA unwinding assay
[2] = system: sister chromatid exchanges; conditions: cited from earlier work
[3] = system: BLM-positive cells; conditions: cited from earlier work
[4] = kinetic aqueous solubility; type: physicochemical; conditions: aqueous/DMSO solubility compared with other analogs
Method in brief: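 Kinetic aqueous solubility in PBS buffer, pH 7.4. It was measured by chemiluminescent nitrogen detection (CLND) at an outside laboratory and in-house by UV-Vis detection.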

[5] = system: WRN helicase; conditions: cited from earlier work
[6] = target: WRN (Homo sapiens, UniProt Q14191); experiment: gel-based DNA unwinding assay, WRN; type: biochemical; conditions: from gel-based IC50 values
Sequence of WRN (Q14191 whole entry): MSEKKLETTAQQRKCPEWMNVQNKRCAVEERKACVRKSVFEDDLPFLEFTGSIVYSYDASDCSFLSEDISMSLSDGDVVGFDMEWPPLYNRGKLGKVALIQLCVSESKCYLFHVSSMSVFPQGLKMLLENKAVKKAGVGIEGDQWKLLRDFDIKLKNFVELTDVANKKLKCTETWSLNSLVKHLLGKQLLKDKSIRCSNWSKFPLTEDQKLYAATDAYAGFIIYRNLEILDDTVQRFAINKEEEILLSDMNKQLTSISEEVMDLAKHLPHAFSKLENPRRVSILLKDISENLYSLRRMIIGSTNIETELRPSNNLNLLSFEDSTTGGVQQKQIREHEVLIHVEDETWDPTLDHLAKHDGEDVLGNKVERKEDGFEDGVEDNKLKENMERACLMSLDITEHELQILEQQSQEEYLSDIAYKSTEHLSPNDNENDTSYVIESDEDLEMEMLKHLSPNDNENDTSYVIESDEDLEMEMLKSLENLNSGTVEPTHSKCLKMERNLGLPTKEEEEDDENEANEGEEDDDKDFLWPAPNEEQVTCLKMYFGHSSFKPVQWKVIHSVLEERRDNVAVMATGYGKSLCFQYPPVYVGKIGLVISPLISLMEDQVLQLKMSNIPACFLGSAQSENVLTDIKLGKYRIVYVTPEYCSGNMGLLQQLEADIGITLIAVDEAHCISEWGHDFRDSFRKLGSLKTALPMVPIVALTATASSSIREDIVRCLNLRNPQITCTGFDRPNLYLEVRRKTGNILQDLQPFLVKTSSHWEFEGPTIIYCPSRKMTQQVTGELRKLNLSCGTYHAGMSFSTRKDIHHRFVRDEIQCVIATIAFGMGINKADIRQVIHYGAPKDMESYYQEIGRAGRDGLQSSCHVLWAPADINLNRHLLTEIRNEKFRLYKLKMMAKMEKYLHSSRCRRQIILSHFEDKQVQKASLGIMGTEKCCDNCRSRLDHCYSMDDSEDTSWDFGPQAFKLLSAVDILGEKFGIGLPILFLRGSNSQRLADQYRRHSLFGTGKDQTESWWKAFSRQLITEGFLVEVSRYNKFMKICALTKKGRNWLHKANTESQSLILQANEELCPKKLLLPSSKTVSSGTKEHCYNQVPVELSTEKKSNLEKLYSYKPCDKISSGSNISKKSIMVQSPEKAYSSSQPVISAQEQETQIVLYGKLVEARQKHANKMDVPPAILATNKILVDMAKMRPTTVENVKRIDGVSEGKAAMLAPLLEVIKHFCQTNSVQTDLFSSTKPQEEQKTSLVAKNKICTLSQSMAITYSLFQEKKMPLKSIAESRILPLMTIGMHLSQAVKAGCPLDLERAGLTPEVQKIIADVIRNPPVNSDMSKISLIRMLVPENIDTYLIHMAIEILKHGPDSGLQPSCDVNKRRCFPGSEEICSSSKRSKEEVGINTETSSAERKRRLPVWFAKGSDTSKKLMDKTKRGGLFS

[7] = target: BLM ATPase activity (Homo sapiens, UniProt P54132); experiment: BLM ATPase kinetic analysis; type: biochemical
Sequence of BLM ATPase activity (P54132 whole entry): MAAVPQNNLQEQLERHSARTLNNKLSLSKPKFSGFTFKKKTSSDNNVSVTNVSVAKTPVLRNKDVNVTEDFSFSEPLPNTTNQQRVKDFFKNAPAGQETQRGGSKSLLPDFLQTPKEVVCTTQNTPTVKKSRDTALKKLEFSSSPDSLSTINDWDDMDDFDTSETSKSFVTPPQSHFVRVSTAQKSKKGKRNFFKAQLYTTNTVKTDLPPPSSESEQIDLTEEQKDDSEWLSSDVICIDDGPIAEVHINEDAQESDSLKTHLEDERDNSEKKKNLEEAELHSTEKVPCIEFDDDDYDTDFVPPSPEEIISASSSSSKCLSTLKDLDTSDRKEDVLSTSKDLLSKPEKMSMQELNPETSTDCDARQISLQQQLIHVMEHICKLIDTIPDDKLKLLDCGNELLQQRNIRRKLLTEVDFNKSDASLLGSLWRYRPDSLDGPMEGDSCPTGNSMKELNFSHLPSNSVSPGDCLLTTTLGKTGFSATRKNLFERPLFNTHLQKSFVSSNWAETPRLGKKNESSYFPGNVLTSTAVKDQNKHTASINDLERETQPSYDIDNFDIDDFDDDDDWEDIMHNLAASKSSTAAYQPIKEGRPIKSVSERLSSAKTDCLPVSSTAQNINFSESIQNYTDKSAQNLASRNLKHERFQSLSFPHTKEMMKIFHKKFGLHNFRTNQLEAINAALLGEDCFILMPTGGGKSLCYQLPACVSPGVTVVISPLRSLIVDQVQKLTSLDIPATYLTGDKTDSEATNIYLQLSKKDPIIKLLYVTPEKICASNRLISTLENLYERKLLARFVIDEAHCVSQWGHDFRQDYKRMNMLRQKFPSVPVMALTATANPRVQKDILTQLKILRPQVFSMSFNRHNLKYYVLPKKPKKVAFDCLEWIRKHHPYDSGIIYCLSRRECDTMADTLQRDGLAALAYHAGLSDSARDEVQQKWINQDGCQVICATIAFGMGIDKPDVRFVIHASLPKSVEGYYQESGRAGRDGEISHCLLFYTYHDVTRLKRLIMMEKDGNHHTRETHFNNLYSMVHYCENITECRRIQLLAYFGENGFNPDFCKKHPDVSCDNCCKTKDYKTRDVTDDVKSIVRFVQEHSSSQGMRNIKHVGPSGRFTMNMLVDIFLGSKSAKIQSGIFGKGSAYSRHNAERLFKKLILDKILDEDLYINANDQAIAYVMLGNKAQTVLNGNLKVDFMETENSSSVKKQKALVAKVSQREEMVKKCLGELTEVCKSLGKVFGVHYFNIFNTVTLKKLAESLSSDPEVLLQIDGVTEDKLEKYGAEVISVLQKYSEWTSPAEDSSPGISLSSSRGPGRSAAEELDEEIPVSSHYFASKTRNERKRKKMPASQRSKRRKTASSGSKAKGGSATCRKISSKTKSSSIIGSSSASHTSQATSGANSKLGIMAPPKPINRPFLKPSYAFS
Method in brief: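 Michaelis–Menten analysis of BLM ATPase activity with and without test compound, replotted as a Lineweaver–Burk double-reciprocal plot. Each point is the mean ± SD of quadruplicate determinations, and the data shown represent three independent experiments.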

[8] = target: BLM (Homo sapiens, UniProt P54132); experiment: fluorescence polarization analysis of BLM binding to single-stranded DNA
Sequence of BLM (P54132 whole entry): as above

[9] = system: PSNF5 cells (BLM-complemented GM08505-derived BS cells); experiment: sister chromatid exchange frequency in BLM-complemented cells; type: cell-based, human; conditions: cells expressing BLM (PSNF5)
[10] = system: PSNG13 cells (BLM-defective GM08505-derived BS cells); experiment: sister chromatid exchange frequency in BLM-defective cells; type: cell-based, human; conditions: cells lacking BLM (PSNG13)

Sequence of BLM helicase (P54132 whole entry): as above

Row | SMILES | IC50 (BLM) [1] | also measured
1 | O=C(Nc1ccc(Cl)cc1)Nc1nnc(-c2ccncc2)s1 [Compound 8] | drastic loss in activity | –
2 | O=C(Cc1ccc2ccccc2c1)Nc1nnc(-c2ccncc2)s1 [Compound 7c] | weakly active or inactive | –
3 | O=C(Nc1ccc(F)c(C(F)(F)F)c1)Nc1nnc(-c2ccncc2)s1 [ML216] | – | induction of sister chromatid exchanges [2]: induce sister chromatid exchanges; antiproliferative activity [3]: selective antiproliferative activity in BLM-positive cells
4 | N#Cc1cc(NC(=O)Nc2nnc(-c3ccncc3)s2)ccc1-c1ccc[nH]1 [Compound 36] | good activity | –
5 | O=c1c(Nc2ccc(Cl)c(Cl)c2)c(Nc2nnc(-c3ccncc3)s2)c1=O [Compound 7g] | – | solubility (in words) [4]: not improved over (1)
6 | O=C(Nc1nnc(-c2ccncc2)s1)Oc1ccc2ccccc2c1 [Compound 7d] | weakly active or inactive | –
7 | N#Cc1ccc(NC(=O)Nc2nnc(-c3ccncc3)s2)cc1Br [Compound 24] | – | solubility (in words) [4]: noticeably diminished aqueous/DMSO solubility
8 | N#Cc1cc(NC(=O)Nc2nnc(-c3ccncc3)s2)ccc1Cl [Compound 10] | – | improvement in potency when 3-Cl is replaced with cyano ([1]; relative to compound 1, BLM gel-based IC50): 4 fold; solubility (in words) [4]: noticeably diminished aqueous/DMSO solubility; also recorded: diminished solubility compared with 33
9 | CN(C(=O)Nc1ccc2ccccc2c1)c1nnc(-c2ccncc2)s1 [Compound 7h] | complete loss of activity | –
10 | N#Cc1cc(NC(=O)Nc2nnc(-c3ccncc3)s2)ccc1Br [Compound 23] | – | solubility (in words) [4]: noticeably diminished aqueous/DMSO solubility
11 | N#C/N=C(/Nc1ccc(F)c(C(F)(F)F)c1)Nc1nnc(-c2ccncc2)s1 [Compound 7f] | weakly active or inactive | –
12 | CCCOCN1C(=O)C=CC1=O [NSC19630] | – | WRN helicase inhibition [5]: small molecule inhibitor of WRN helicase
13 | O=C(Nc1ccc(-n2ccnc2)c(F)c1)Nc1nnc(-c2ccncc2)s1 [Compound 35] | good activity | –
14 | O=C(Nc1ccc(Cl)c(Cl)c1)Nc1nnc(-c2ccncc2)o1 [Compound 6d] | loss of activity | –
15 | O=C(Nc1ccc(Cl)c(Cl)c1)Nc1nnc(-c2ccccc2)s1 [Compound 4a] | inactivity | –
16 | N=C(Nc1ccc(Cl)c(Cl)c1)Nc1nnc(-c2ccncc2)s1 [Compound 7b] | weakly active or inactive | –
17 | O=C(Nc1ccc(Cl)c(Cl)c1)Nc1ccc(-c2ccncc2)s1 [Compound 6a] | loss of activity | –
18 | O=C(Nc1ccccc1)Nc1nnc(-c2ccncc2)s1 [Compound 9] | drastic loss in activity | –
19 | O=C(Nc1ccc(Cl)c(Cl)c1)Nc1nnc(-c2ccccn2)s1 [Compound 4b] | inactivity | –
20 | O=S(=O)(Cc1ccc(Cl)c(Cl)c1)Nc1nnc(-c2ccncc2)s1 [Compound 7e] | weakly active or inactive | –
21 | N#Cc1cc(NC(=O)Nc2nnc(-c3ccncc3)s2)ccc1-c1cn[nH]c1 [Compound 33] | comparable activity to the probe compound | selectivity for BLM over WRN [6]: greater than 6 fold; mode of BLM inhibition ([7]; Lineweaver-Burk double reciprocal plot): non-ATP competitive BLM inhibitor; effect on apparent Km of BLM ATPase activity ([7]; single-stranded oligonucleotide as DNA effector): does not affect the apparent Km value; displacement of DNA binding to BLM versus related DNA helicases [8]: selective displacement of DNA binding to BLM over related DNA helicases; inhibition of BLM binding to single-stranded DNA [8]: dose-dependent inhibition; induction of SCEs [9]: significant and dose-dependent induction of SCEs; induction of SCEs [10]: no further increase in SCEs
22 | O=C(Nc1ccc(Cl)c(Cl)c1)Nc1ncc(-c2ccncc2)s1 [Compound 6c] | completely inactive | –
